Measurements published in ChEMBL document CHEMBL4312027, “Synthesis, characterization, and biological activity of a triphenylphosphonium-containing imidazolium salt against select bladder cancer cell lines” (Eur J Med Chem, 2020).
Calls of active or inactive are those of the source. The rule behind the calls is not given here.

What was measured:
[1] = tested on: RT-4; assay: Growth inhibition of human RT4 cells at 500 uM by Celltiter-Glo luminescent cell viability assay; format: functional, cell-based; settings: TDE = time-dependent effect
In short: (§1)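 Cells seeded 10000/well, 24 h, then exposed in ATCC-recommended medium to 62.5–2000 μM (two-fold steps) or vehicle for the set time (5–60 min), then normal medium. After 24 h, plates equilibrated 30 min at room temperature, CellTiter-Glo added, 2 min at room temperature, luminescence read. Survival relative to vehicle control; quadruplicate.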

[2] = tested on: RT-112; assay: Growth inhibition of human RT112 cells at 1000 uM measured after 5 mins by Celltiter-Glo luminescent cell viability assay; format: functional, cell-based; in short: as §1
[3] = tested on: RT-112; assay: Growth inhibition of human RT112 cells at 500 uM by Celltiter-Glo luminescent cell viability assay; format: functional, cell-based; settings: TDE = time-dependent effect; in short: as §1
[4] = tested on: RT-112; assay: Growth inhibition of human RT112 cells at 250 uM measured after 5 to 60 mins by Celltiter-Glo luminescent cell viability assay; format: functional, cell-based
[5] = tested on: UMUC3; assay: Growth inhibition of human UM-UC-3 cells measured after 1 hr by Celltiter-Glo luminescent cell viability assay; format: functional; settings: UMUC3, 1 h; in short: as §1
[6] = tested on: RT-4; assay: Growth inhibition of human RT4 cells at 1000 uM measured after 15 to 60 mins by Celltiter-Glo luminescent cell viability assay relative to control; format: functional; settings: read-out: GI; in short: as §1
[7] = tested on: RT-4; assay: Growth inhibition of human RT4 cells at 1000 uM measured after 5 mins by Celltiter-Glo luminescent cell viability assay; format: functional, cell-based; in short: as §1
[8] = tested on: EKVX; assay: Growth inhibition of human EKVX cells assessed as growth percent at 10 uM incubated for 48 hrs by sulforhodamine B assay relative to control; format: functional; settings: read-out: Activity
[9] = tested on: HOP-62; assay: Growth inhibition of human HOP62 cells assessed as growth percent at 10 uM incubated for 48 hrs by sulforhodamine B assay relative to control; format: functional; settings: HOP-62, 48 h, read-out: Activity
[10] = tested on: NCI-H322M; assay: Growth inhibition of human NCI-H322M cells assessed as growth percent at 10 uM incubated for 48 hrs by sulforhodamine B assay relative to control; format: functional; settings: read-out: Activity
[11] = tested on: NCI-H522; assay: Growth inhibition of human NCI-H522 cells assessed as growth percent at 10 uM incubated for 48 hrs by sulforhodamine B assay relative to control; format: functional; settings: NCI-H522, 48 h, read-out: Activity
[12] = tested on: HCC 2998; assay: Growth inhibition of human HCC2998 cells assessed as growth percent at 10 uM incubated for 48 hrs by sulforhodamine B assay relative to control; format: functional; settings: HCC 2998, 48 h, read-out: Activity
[13] = tested on: KM12; assay: Growth inhibition of human KM12 cells assessed as growth percent at 10 uM incubated for 48 hrs by sulforhodamine B assay relative to control; format: functional; settings: KM12, 48 h, read-out: Activity
[14] = tested on: SW-620; assay: Growth inhibition of human SW620 cells assessed as growth percent at 10 uM incubated for 48 hrs by sulforhodamine B assay relative to control; format: functional; settings: SW-620, 48 h, read-out: Activity
[15] = tested on: SF-295; assay: Growth inhibition of human SF295 cells assessed as growth percent at 10 uM incubated for 48 hrs by sulforhodamine B assay relative to control; format: functional; settings: SF-295, 48 h, read-out: Activity
[16] = tested on: SNB-75; assay: Growth inhibition of human SNB75 cells assessed as growth percent at 10 uM incubated for 48 hrs by sulforhodamine B assay relative to control; format: functional; settings: SNB-75, 48 h, read-out: Activity
[17] = tested on: U-251; assay: Growth inhibition of human U251 cells assessed as growth percent at 10 uM incubated for 48 hrs by sulforhodamine B assay relative to control; format: functional; settings: U-251, 48 h, read-out: Activity
[18] = tested on: SK-OV-3; assay: Growth inhibition of human SKOV3 cells assessed as growth percent at 10 uM incubated for 48 hrs by sulforhodamine B assay relative to control; format: functional; settings: SK-OV-3, 48 h, read-out: Activity
[19] = tested on: ACHN; assay: Growth inhibition of human ACHN cells assessed as growth percent at 10 uM incubated for 48 hrs by sulforhodamine B assay relative to control; format: functional; settings: read-out: Activity
[20] = tested on: SN12C; assay: Growth inhibition of human SN12C cells assessed as growth percent at 10 uM incubated for 48 hrs by sulforhodamine B assay relative to control; format: functional; settings: read-out: Activity
[21] = tested on: DU-145; assay: Growth inhibition of human DU145 cells assessed as growth percent at 10 uM incubated for 48 hrs by sulforhodamine B assay relative to control; format: functional; settings: DU-145, 48 h, read-out: Activity
[22] = tested on: UMUC3; assay: Anticlonogenic activity against human UM-UC-3 cells assessed as no colony formation at 250 to 500 uM incubated for 1 hr measured after culturing in normal medium for 10 days by crystal violet staining assay; format: functional, cell-based
In short: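 Cells seeded at 500/well, treated 24 h later with 250 or 500 μM drug or vehicle for 1 h. Cells were then grown in normal media for 10 days, stained with 0.5% crystal violet in 20% MeOH/water at 4 °C for 5 min, washed, dried and imaged. Run in triplicate.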

[23] = tested on: RT-112; assay: Induction of apoptosis in human RT112 cells assessed as increase in caspase 9 cleavage at 250 uM incubated for 1 hr and measured immediately after treatment by Western blot analysis; format: functional, cell-based
In short: (§2)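 RT112 seeded 300,000/well; after 24 h, 250 or 500 μM or vehicle. Cells plus floating debris harvested immediately or 24 h after treatment, lysed in RIPA with protease inhibitors. About 30 μg protein heated 10 min at 95 °C with DTT, run on SDS-PAGE. Immunoblotted for PARP and caspase 9, Ran as loading control, ECL detection.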

[24] = tested on: RT-112; assay: Induction of mitochondrial membrane depolarization in human RT112 cells at 200 uM measured after 1 hr by JC-1 staining based confocal microscopy; format: functional, cell-based
In short: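 RT112 cells, 200000 per glass-bottom dish, plated overnight. Exposed to 200 μM for 45 min, then JC-1 added (final 10 μg/mL) for 15 min. Confocal live imaging, excitation 485 nm, emission 530 and 590 nm, every 15 min for 6 h. Red punctate staining taken as polarized mitochondria, green as depolarized. CCCP as positive control.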

[25] = tested on: Mus musculus; assay: (§3) Antitumor activity against anesthetized BBN-induced bladder tumor mouse model assessed as increase in cleaved caspase 3 level in necrotic region at 1500 uM administered via intravesical instillation treated for 1 hr administered as 2 doses at 24 hrs interval and measured at 24 hrs after final treatment by hematoxylin and eosin staining based immunohistochemical analysis; format: functional, organism-based
[26] = tested on: Mus musculus; assay: as §3, with “dysplasia” for “necrotic”; format: functional, organism-based
[27] = tested on: Mus musculus; assay: as §3, with “hyperplasia” for “necrotic”; format: functional, organism-based
[28] = tested on: RT-112; assay: Induction of apoptosis in human RT112 cells assessed as increase in PARP cleavage at 500 uM incubated for 1 hr measured at 24 hrs after treatment by Western blot analysis; format: functional, cell-based; in short: as §2

[Br-].[Br-].c1ccc([P+](CCCc2n(Cc3ccc4ccccc4c3)c3ccccc3[n+]2Cc2ccc3ccccc3c2)(c2ccccc2)c2ccccc2)cc1
growth inhibition (GI) [1]: Tde | growth inhibition (GI) [2]: Active | growth inhibition (GI) [3]: Tde | growth inhibition (GI) [4]: Active | GI50 [5]: 80 µM | inhibition of growth at 1000 µM [6]: 100% | growth inhibition (GI) [7]: Active | growth at 10 µM [8]: 59.4% | growth at 10 µM [9]: 61.6% | growth at 10 µM [10]: 63.8% | growth at 10 µM [11]: 60.2% | growth at 10 µM [12]: 53.9% | growth at 10 µM [13]: 32.2% | growth at 10 µM [14]: 35.2% | growth at 10 µM [15]: 41.1% | growth at 10 µM [16]: 91% | growth at 10 µM [17]: 46.5% | growth at 10 µM [18]: 84.5% | growth at 10 µM [19]: 81.4% | growth at 10 µM [20]: 55% | growth at 10 µM [21]: 82.1% | inhibition [22]: Active | Activity [23]: Active | Activity [24]: inactive | Activity [25]: Active | Activity [26]: Active | Activity [27]: Active | Activity [28]: Active
